Key:
Type in all cases: functional
[1] = Growth inhibition of human MOLT4 cells after 48 hrs by sulforhodamine B assay; conditions: MOLT-4, 48 h
In short: (§1)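 Five-dose concentration series run across a panel of 60 human tumour cell lines. GI50 is taken as the drug concentration giving a 50% reduction in net protein increase relative to untreated control cells.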

KM12 [2] = assay: Growth inhibition of human KM12 cells at 10 uM after 48 hrs by sulforhodamine B assay; conditions: KM12, 48 h, values are per cent of control
786-0 = assay: Growth inhibition of human 786-0 cells after 48 hrs by sulforhodamine B assay; conditions: 786-0, 48 h
In short: (§2)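 Five-dose testing against a 60-line human tumor cell panel. GI50 is the drug concentration giving a 50% reduction in net protein increase relative to untreated control cells.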

[3] = Growth inhibition of human OVCAR4 cells after 48 hrs by sulforhodamine B assay; conditions: OVCAR-4, 48 h; in short: as §1
[4] = Growth inhibition of human UACC257 cells at 10 uM after 48 hrs by sulforhodamine B assay; conditions: UACC-257, 48 h, values are per cent of control
[5] = Growth inhibition of human SF295 cells after 48 hrs by sulforhodamine B assay; conditions: SF-295, 48 h; in short: as §1
MDA-MB-435 = assay: Growth inhibition of human MDA-MB-435 cells after 48 hrs by sulforhodamine B assay; conditions: MDA-MB-435, 48 h; in short: as §2
[6] = Growth inhibition of human RPMI8226 cells at 10 uM after 48 hrs by sulforhodamine B assay; conditions: RPMI-8226, 48 h, values are per cent of control
MDA-MB-231 [7] = assay: Growth inhibition of human MDA-MB-231 cells at 10 uM after 48 hrs by sulforhodamine B assay; conditions: MDA-MB-231, 48 h, values are per cent of control
HT-29 = assay: Growth inhibition of human HT-29 cells at 10 uM after 48 hrs by sulforhodamine B assay; conditions: HT-29, 48 h, values are per cent of control
MCF7 = assay: Growth inhibition of human MCF7 cells at 10 uM after 48 hrs by sulforhodamine B assay; conditions: MCF7, 48 h, values are per cent of control
[8] = Growth inhibition of human HL-60(TB) cells at 10 uM after 48 hrs by sulforhodamine B assay; conditions: HL-60, 48 h, values are per cent of control
[9] = Growth inhibition of human SW620 cells after 48 hrs by sulforhodamine B assay; conditions: SW-620, 48 h; in short: as §1
Malme-3M = assay: Growth inhibition of human MALME-3M cells at 10 uM after 48 hrs by sulforhodamine B assay; conditions: values are per cent of control
[10] = Growth inhibition of human OVCAR8 cells at 10 uM after 48 hrs by sulforhodamine B assay; conditions: OVCAR-8, 48 h, values are per cent of control
[11] = Growth inhibition of human UO31 cells at 10 uM after 48 hrs by sulforhodamine B assay; conditions: UO-31, 48 h, values are per cent of control
MDA-MB-231 [12] = assay: Growth inhibition of human MDA-MB-231 cells after 48 hrs by sulforhodamine B assay; conditions: MDA-MB-231, 48 h; in short: as §2
SR = assay: Growth inhibition of human SR cells after 48 hrs by sulforhodamine B assay; in short: as §1
[13] = Growth inhibition of human UACC62 cells after 48 hrs by sulforhodamine B assay; conditions: UACC-62, 48 h
In short: (§3)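 Five-dose testing across the 60-line human tumour cell panel. GI50 is the drug concentration that gives a 50% reduction in net protein increase relative to control cells.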

[14] = Growth inhibition of human BT549 cells at 10 uM after 48 hrs by sulforhodamine B assay; conditions: BT-549, 48 h, values are per cent of control
NCI-H522 = assay: Growth inhibition of human NCI-H522 cells after 48 hrs by sulforhodamine B assay; conditions: NCI-H522, 48 h; in short: as §1
[15] = Growth inhibition of human HCC2998 cells after 48 hrs by sulforhodamine B assay; conditions: HCC 2998, 48 h; in short: as §2
SK-MEL-5 = assay: Growth inhibition of human SK-MEL-5 cells at 10 uM after 48 hrs by sulforhodamine B assay; conditions: SK-MEL-5, 48 h, values are per cent of control
[16] = Growth inhibition of human OVCAR3 cells after 48 hrs by sulforhodamine B assay; conditions: OVCAR-3, 48 h; in short: as §1
[17] = Growth inhibition of human PC3 cells after 48 hrs by sulforhodamine B assay; conditions: PC-3, 48 h; in short: as §1
A549 [18] = assay: Growth inhibition of human A549/ATCC cells after 48 hrs by sulforhodamine B assay; conditions: A549, 48 h; in short: as §2
CCRF-CEM [19] = assay: Growth inhibition of human CCRF-CEM cells after 48 hrs by sulforhodamine B assay; in short: as §2
[20] = Growth inhibition of human LOXIMVI cells at 10 uM after 48 hrs by sulforhodamine B assay; conditions: LOX IMVI, values are per cent of control
KM12 [21] = assay: Growth inhibition of human KM12 cells after 48 hrs by sulforhodamine B assay; conditions: KM12, 48 h; in short: as §2
[22] = Growth inhibition of human SNB19 cells after 48 hrs by sulforhodamine B assay; conditions: SNB-19, 48 h; in short: as §1
[23] = Growth inhibition of human HOP62 cells after 48 hrs by sulforhodamine B assay; conditions: HOP-62, 48 h; in short: as §2
A549 [24] = assay: Growth inhibition of human A549/ATCC cells at 10 uM after 48 hrs by sulforhodamine B assay; conditions: A549, 48 h, values are per cent of control
ACHN = assay: Growth inhibition of human ACHN cells after 48 hrs by sulforhodamine B assay; in short: as §2
[25] = Growth inhibition of human SNB75 cells after 48 hrs by sulforhodamine B assay; conditions: SNB-75, 48 h; in short: as §1
[26] = Growth inhibition of human OVCAR3 cells at 10 uM after 48 hrs by sulforhodamine B assay; conditions: OVCAR-3, 48 h, values are per cent of control
[27] = Growth inhibition of human UO31 cells after 48 hrs by sulforhodamine B assay; conditions: UO-31, 48 h; in short: as §3
[28] = Growth inhibition of human PC3 cells at 10 uM after 48 hrs by sulforhodamine B assay; conditions: PC-3, 48 h, values are per cent of control
SK-MEL-2 = assay: Growth inhibition of human SK-MEL-2 cells after 48 hrs by sulforhodamine B assay; conditions: SK-MEL-2, 48 h; in short: as §1
[29] = Growth inhibition of human MOLT4 cells at 10 uM after 48 hrs by sulforhodamine B assay; conditions: MOLT-4, 48 h, values are per cent of control
MDA-MB-468 = assay: Growth inhibition of human MDA-MB-468 cells after 48 hrs by sulforhodamine B assay; conditions: MDA-MB-468, 48 h; in short: as §2
CCRF-CEM [30] = assay: Growth inhibition of human CCRF-CEM cells at 10 uM after 48 hrs by sulforhodamine B assay; conditions: values are per cent of control
[31] = Growth inhibition of human HOP92 cells at 10 uM after 48 hrs by sulforhodamine B assay; conditions: HOP-92, 48 h, values are per cent of control

With `COc1ccc(/C=C(\C#N)c2ccc3c(c2)OCO3)c2ccccc12` the GI50 [1] was 3710 nM, the growth, % of control at 10 µM (KM12 [2]) was 21% and the GI50 (786-0) was 4380 nM. The GI50 [3] was 3790 nM, the growth, % of control at 10 µM [4] was 41% and the GI50 [5] was 1910 nM. For the same compound, the GI50 (MDA-MB-435) was 310 nM, the growth, % of control at 10 µM [6] was 5.3% and the growth, % of control at 10 µM (MDA-MB-231 [7]) was 39.4%. It also gave a growth, % of control at 10 µM (HT-29) of 10%, a growth, % of control at 10 µM (MCF7) of 12.1% and a growth, % of control at 10 µM [8] of 7.8%. The GI50 [9] was 720 nM, the growth, % of control at 10 µM (Malme-3M) was 37.9% and the growth, % of control at 10 µM [10] was 29%. For the same compound, the growth, % of control at 10 µM [11] was 42.1%, the GI50 (MDA-MB-231 [12]) was 2430 nM and the GI50 (SR) was 5440 nM. It also gave a GI50 [13] of 1510 nM, a growth, % of control at 10 µM [14] of 26.6% and a GI50 (NCI-H522) of 2370 nM. The GI50 [15] was 5420 nM, the growth, % of control at 10 µM (SK-MEL-5) was 19.1% and the GI50 [16] was 3040 nM. The GI50 [17] was 3040 nM, the GI50 (A549 [18]) was 2650 nM and the GI50 (CCRF-CEM [19]) was 1910 nM. The growth, % of control at 10 µM [20] was 35.2%, the GI50 (KM12 [21]) was 2390 nM and the GI50 [22] was 4240 nM. It also gave a GI50 [23] of 2140 nM, a growth, % of control at 10 µM (A549 [24]) of 31.7% and a GI50 (ACHN) of 4240 nM. The GI50 [25] was 1140 nM, the growth, % of control at 10 µM [26] was -21.2% and the GI50 [27] was 6240 nM. It also gave a growth, % of control at 10 µM [28] of 36.1%, a GI50 (SK-MEL-2) of 2900 nM and a growth, % of control at 10 µM [29] of 26.8%. It also gave a GI50 (MDA-MB-468) of 510 nM and a growth, % of control at 10 µM (CCRF-CEM [30]) of 21.6%.
`COc1ccc(/C(C#N)=C/c2ccc3c(c2)OCCO3)cc1OC` gave a GI50 [1] of 8850 nM, a growth, % of control at 10 µM (KM12 [2]) of 30.6% and a GI50 (786-0) of 3880 nM. For the same compound, the GI50 [3] was 11200 nM, the growth, % of control at 10 µM [4] was 66.7% and the GI50 [5] was 2490 nM. For the same compound, the GI50 (MDA-MB-435) was 260 nM, the growth, % of control at 10 µM [6] was 57.1% and the growth, % of control at 10 µM (MDA-MB-231 [7]) was 63%. The growth, % of control at 10 µM (HT-29) was 6.6%, the growth, % of control at 10 µM (MCF7) was 20.1% and the growth, % of control at 10 µM [8] was -15.7%. For the same compound, the GI50 [9] was 1040 nM, the growth, % of control at 10 µM (Malme-3M) was 51.8% and the growth, % of control at 10 µM [10] was 30.1%. The growth, % of control at 10 µM [11] was 41.8%, the GI50 (MDA-MB-231 [12]) was 4690 nM and the GI50 (SR) was 930 nM. For the same compound, the GI50 [13] was 1040 nM, the growth, % of control at 10 µM [14] was 19.2% and the GI50 (NCI-H522) was 2800 nM. For the same compound, the GI50 [15] was 8850 nM, the growth, % of control at 10 µM (SK-MEL-5) was 16.8% and the GI50 [16] was 2160 nM. It also gave a GI50 [17] of 4570 nM, a GI50 (A549 [18]) of 4120 nM and a GI50 (CCRF-CEM [19]) of 3760 nM. For the same compound, the growth, % of control at 10 µM [20] was 44.9%, the GI50 (KM12 [21]) was 1590 nM and the GI50 [22] was 4080 nM. It also gave a GI50 [23] of 2980 nM, a growth, % of control at 10 µM (A549 [24]) of 40% and a GI50 (ACHN) of 7610 nM. It also gave a GI50 [25] of 2160 nM, a GI50 [27] of 5010 nM and a growth, % of control at 10 µM [28] of 21.3%. It also gave a GI50 (SK-MEL-2) of 1840 nM, a growth, % of control at 10 µM [29] of 19.6% and a GI50 (MDA-MB-468) of 1110 nM. The growth, % of control at 10 µM [31] was 39.3% and the growth, % of control at 10 µM (CCRF-CEM [30]) was 6.4%.
